The values below come from ChEMBL document CHEMBL4346670, “Discovery of Novel Janus Kinase (JAK) and Histone Deacetylase (HDAC) Dual Inhibitors for the Treatment of Hematological Malignancies” (J Med Chem, 2019).

For assay [1], the system named is K562. The experiment in a line: Induction of apoptosis in human K562 cells assessed as late apoptotic cells at 1 uM after 24 hrs by Annexin-V/propidium iodide staining-based flow cytometric analysis (reference value: 5.87%). The format is functional. (In flow cytometry, cells or beads pass a laser one at a time.)
Another assay addresses Histone deacetylase. Briefly: Inhibition of HDAC in human HeLa nuclear extract using Boc-Lys(acetyl)-AMC as substrate preincubated for 5 mins followed by substrate addition and measured after 30 mins by fluorescence assay. The format is cell-based.
The subject of a further assay is Jurkat. Briefly: Antiproliferative activity against human Jurkat cells assessed as reduction in cell viability after 48 hrs by MTT assay. It is filed as functional, cell-based. (In general: Tetrazolium dyes change colour on reduction, which living cells bring about.)
For assay [2], the system named is K562. The experiment in a line: Induction of apoptosis in human K562 cells assessed as necrotic apoptotic cells at 1 uM after 24 hrs by Annexin-V/propidium iodide staining-based flow cytometric analysis (reference value: 0.827%). It is filed as functional.
Another assay concerns the target Histone deacetylase 2 (Homo sapiens, UniProt Q92769). Briefly: Inhibition of HDAC2 (unknown origin) using Boc-Lys(acetyl)-AMC as substrate preincubated for 5 mins followed by substrate addition and measured after 30 mins by fluorescence assay.
The target in another assay is T1, Histone deacetylase 8 (Homo sapiens, UniProt Q9BY41).
T1 sequence (Q9BY41 whole entry): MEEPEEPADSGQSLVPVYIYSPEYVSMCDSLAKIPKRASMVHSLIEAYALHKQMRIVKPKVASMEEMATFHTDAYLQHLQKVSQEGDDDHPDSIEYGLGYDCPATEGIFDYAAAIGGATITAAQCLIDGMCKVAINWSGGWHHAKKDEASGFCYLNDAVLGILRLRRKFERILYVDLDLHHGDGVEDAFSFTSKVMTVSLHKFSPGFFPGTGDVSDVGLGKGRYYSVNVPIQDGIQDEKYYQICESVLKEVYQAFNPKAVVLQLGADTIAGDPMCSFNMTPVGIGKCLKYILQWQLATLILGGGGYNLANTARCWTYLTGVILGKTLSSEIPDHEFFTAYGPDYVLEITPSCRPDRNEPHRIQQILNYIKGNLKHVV
The experiment in a line: Inhibition of HDAC8 (unknown origin) using Boc-Lys(trifluoroacetyl)-AMC as substrate preincubated for 5 mins followed by substrate addition and measured after 30 mins by fluorescence assay.

Assay [3] relates to HEL. The experiment in a line: Induction of apoptosis in HEL cells assessed as early apoptotic cells at 1 uM after 24 hrs by Annexin-V/propidium iodide staining-based flow cytometric analysis (reference value: 12.5%). The format is functional, Homo sapiens.
Assay [4] relates to HEL. Briefly: Induction of apoptosis in HEL cells assessed as necrotic apoptotic cells at 1 uM after 24 hrs by Annexin-V/propidium iodide staining-based flow cytometric analysis (reference value: 0.011%). The format is functional, Homo sapiens.
Assay [5] relates to HEL. Briefly: Induction of apoptosis in HEL cells assessed as viable cells at 1 uM after 24 hrs by Annexin-V/propidium iodide staining-based flow cytometric analysis (reference value: 87.5%). Conditions: Homo sapiens, HEL, 24 h; read-out: Activity. The format is functional, Homo sapiens.
Assay [6] has as its target Tyrosine-protein kinase JAK1 (Homo sapiens, UniProt P23458). The experiment in a line: Inhibition of recombinant human JAK1 using Ulight-CAGAGAIETDKEYYTVKD as substrate measured after 60 mins by LANCE assay. A digest of the protocol: (§1)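 Human recombinant JAK enzyme assays run by a contract lab. IC50 was taken from a non-linear curve fit, with all parameters allowed to float. Assays were run in replicate (n>2) and reported as mean ± SD.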

The target of assay [7] is T2, Protein deacetylase HDAC6 (Homo sapiens, UniProt Q9UBN7).
T2 sequence (Q9UBN7 whole entry): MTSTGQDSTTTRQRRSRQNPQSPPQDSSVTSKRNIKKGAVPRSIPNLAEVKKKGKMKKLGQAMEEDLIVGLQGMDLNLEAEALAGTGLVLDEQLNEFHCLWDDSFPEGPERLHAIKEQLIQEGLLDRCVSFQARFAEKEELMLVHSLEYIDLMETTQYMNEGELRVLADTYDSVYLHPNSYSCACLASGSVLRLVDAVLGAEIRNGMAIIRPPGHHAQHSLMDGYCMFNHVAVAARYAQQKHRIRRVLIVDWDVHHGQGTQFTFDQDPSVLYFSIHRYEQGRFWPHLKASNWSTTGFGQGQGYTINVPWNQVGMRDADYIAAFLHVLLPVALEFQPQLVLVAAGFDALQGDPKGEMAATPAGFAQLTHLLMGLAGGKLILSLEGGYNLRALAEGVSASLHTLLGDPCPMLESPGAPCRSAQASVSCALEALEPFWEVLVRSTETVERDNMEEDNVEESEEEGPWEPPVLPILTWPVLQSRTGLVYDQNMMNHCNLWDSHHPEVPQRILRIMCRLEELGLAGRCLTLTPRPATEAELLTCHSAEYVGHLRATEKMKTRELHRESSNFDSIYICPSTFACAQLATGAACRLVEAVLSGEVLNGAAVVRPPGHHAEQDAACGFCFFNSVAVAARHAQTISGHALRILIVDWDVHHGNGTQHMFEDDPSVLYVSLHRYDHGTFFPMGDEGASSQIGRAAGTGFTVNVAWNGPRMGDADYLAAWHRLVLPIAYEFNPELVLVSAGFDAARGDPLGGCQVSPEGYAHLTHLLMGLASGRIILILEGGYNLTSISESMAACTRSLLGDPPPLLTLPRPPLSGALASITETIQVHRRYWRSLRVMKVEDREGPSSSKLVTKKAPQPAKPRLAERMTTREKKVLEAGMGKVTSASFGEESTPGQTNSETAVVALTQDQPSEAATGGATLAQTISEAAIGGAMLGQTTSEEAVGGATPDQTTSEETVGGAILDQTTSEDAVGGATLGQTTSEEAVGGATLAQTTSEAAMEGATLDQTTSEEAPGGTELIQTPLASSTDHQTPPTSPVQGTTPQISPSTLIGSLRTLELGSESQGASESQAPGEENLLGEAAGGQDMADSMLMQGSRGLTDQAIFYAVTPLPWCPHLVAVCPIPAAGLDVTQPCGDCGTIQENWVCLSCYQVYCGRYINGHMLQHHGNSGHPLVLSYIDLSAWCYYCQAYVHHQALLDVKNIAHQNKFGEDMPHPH
Briefly: Inhibition of HDAC6 (unknown origin) using Boc-Lys(acetyl)-AMC as substrate preincubated for 5 mins followed by substrate addition and measured after 30 mins by fluorescence assay.

Assay [8] concerns K562. Briefly: Induction of apoptosis in human K562 cells assessed as viable cells at 1 uM after 24 hrs by Annexin-V/propidium iodide staining-based flow cytometric analysis (reference value: 85.7%). The format is functional. The following applies: Homo sapiens, K562, 24 h; read-out: Activity.
Assay [9] has as its system HEL. The experiment in a line: Antiproliferative activity against HEL cells harboring JAK2 V617F mutant assessed as reduction in cell viability after 48 hrs by MTT assay. Conditions: Homo sapiens. The format is functional, cell-based.
The target in assay [10] is Non-receptor tyrosine-protein kinase TYK2 (Homo sapiens, UniProt P29597). The experiment in a line: Inhibition of recombinant human TYK2 using Ulight-CAGAGAIETDKEYYTVKD as substrate measured after 60 mins by LANCE assay. A digest of the protocol: as §1
Non-receptor tyrosine-protein kinase TYK2, sequence (P29597 whole entry): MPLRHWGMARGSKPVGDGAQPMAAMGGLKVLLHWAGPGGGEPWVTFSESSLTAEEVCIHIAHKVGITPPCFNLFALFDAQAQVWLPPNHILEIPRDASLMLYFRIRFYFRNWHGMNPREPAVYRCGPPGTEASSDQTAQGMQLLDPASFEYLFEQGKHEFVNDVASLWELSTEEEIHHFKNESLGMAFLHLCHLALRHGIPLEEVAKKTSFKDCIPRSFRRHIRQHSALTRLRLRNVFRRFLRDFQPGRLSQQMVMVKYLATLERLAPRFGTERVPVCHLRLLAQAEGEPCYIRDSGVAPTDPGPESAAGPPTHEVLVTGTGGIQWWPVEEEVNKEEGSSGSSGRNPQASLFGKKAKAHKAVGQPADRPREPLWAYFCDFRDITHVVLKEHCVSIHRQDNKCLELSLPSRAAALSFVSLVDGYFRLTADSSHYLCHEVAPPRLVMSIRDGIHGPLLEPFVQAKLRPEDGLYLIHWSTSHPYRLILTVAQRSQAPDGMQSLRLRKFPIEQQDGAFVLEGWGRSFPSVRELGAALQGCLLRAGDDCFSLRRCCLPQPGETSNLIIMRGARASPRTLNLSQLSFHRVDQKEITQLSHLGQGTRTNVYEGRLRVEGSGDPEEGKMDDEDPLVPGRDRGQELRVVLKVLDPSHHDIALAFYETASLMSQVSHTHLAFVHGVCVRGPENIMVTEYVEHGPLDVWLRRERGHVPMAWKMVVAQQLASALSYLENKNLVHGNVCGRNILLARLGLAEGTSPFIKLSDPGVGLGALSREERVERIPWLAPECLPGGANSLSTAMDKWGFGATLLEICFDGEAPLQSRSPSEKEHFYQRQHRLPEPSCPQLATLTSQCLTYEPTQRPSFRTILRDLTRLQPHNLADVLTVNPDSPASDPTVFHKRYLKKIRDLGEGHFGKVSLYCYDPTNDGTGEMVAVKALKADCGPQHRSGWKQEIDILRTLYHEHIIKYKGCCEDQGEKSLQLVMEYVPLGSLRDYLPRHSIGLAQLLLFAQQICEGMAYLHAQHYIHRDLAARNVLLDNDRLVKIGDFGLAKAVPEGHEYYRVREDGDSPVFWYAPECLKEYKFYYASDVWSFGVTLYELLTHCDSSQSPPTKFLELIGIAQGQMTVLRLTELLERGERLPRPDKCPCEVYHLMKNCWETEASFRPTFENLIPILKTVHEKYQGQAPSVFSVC
On the technique in general: In TR-FRET formats the signal depends on donor and acceptor labels being close together.

For assay [11], the system named is K562. Briefly: Antiproliferative activity against human K562 cells assessed as reduction in cell viability after 48 hrs by MTT assay. It is filed as functional, cell-based. Conditions: K562, 48 h.
The target of assay [12] is Tyrosine-protein kinase JAK2 (Homo sapiens, UniProt O60674). The experiment in a line: Inhibition of recombinant human JAK2 using Ulight-CAGAGAIETDKEYYTVKD as substrate measured after 60 mins by LANCE assay.
Tyrosine-protein kinase JAK2, sequence (O60674 whole entry): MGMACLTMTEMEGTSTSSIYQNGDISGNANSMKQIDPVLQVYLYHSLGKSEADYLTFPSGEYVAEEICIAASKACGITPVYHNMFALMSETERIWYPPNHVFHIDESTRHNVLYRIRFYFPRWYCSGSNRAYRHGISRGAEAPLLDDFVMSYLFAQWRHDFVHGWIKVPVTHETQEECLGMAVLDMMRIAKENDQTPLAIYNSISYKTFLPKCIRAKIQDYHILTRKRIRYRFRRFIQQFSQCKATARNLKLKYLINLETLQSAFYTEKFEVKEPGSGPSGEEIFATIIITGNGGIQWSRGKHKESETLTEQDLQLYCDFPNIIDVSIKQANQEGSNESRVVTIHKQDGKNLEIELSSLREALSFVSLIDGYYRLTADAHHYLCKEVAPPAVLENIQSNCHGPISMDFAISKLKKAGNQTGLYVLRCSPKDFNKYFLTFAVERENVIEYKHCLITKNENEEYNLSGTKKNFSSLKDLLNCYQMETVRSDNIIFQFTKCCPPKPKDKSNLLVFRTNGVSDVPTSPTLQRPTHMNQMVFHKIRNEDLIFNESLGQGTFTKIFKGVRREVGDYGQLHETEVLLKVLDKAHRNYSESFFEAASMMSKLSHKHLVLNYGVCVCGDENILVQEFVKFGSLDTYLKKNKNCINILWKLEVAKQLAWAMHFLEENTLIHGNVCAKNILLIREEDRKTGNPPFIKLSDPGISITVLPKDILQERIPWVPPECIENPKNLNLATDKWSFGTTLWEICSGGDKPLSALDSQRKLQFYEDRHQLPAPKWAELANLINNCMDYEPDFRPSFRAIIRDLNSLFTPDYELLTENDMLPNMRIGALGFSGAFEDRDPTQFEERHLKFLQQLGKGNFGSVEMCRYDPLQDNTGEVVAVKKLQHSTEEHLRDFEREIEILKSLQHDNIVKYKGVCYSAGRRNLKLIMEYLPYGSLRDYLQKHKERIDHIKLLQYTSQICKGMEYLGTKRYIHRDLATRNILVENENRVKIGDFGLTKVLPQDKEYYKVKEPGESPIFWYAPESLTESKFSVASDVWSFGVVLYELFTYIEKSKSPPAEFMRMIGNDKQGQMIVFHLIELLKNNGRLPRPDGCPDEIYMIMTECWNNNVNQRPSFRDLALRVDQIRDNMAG

Tyrosine-protein kinase JAK1, sequence (P23458 whole entry): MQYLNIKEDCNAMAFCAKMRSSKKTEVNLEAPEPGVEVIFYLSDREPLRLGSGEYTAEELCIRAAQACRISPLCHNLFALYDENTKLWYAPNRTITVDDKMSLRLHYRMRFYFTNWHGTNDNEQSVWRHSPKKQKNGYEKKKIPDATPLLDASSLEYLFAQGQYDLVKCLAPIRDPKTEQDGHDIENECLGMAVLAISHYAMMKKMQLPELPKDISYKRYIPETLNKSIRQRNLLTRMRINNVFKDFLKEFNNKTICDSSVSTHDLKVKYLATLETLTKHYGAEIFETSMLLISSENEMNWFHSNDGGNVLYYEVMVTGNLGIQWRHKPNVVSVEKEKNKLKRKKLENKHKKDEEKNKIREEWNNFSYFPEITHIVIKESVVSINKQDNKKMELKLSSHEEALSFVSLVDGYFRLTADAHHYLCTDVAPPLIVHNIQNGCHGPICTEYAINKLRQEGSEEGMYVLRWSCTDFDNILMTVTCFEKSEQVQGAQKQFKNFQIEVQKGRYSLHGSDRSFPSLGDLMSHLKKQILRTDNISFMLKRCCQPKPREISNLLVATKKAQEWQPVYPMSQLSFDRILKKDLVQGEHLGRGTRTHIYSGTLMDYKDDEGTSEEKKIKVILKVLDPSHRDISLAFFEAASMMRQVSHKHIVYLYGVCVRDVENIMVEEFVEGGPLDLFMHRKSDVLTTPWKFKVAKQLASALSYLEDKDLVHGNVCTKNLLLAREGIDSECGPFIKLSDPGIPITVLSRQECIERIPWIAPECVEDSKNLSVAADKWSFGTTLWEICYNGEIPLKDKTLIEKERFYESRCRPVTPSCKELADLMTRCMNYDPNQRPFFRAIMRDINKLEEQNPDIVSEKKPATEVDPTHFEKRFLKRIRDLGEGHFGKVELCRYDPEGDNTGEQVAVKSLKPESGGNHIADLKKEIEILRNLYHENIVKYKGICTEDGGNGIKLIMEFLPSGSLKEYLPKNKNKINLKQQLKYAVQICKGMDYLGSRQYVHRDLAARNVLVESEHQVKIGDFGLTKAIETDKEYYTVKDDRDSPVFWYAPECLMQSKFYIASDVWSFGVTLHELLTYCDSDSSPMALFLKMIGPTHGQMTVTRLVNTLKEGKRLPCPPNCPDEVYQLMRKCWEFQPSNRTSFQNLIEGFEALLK
Histone deacetylase 2, sequence (Q92769 whole entry): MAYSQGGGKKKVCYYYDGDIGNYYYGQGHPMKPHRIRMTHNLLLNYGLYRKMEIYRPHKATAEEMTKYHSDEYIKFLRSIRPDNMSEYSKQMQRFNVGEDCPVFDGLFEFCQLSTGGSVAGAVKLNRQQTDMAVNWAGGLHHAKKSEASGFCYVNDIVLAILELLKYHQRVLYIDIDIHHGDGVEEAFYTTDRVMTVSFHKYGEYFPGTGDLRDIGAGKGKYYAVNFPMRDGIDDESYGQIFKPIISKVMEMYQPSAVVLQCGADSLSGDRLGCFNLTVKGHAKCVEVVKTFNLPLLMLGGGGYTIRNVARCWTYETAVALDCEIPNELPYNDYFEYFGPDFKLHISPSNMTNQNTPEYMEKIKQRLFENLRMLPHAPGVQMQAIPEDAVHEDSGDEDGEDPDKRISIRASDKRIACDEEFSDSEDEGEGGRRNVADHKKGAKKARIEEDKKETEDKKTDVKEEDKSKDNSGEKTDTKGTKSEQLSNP

Take `O=C(CCCCCCn1cc(Nc2ncc(Cl)c(Nc3cccc(Cl)c3)n2)cn1)NO`: the Activity is reported as 30% in the assay with K562 [1], 1.14% in the assay with K562 [2], 22.8% in the assay on HEL [3] and 2.58% in the assay on HEL [4]. The IC50 (commonly the concentration at which inhibition is half-maximal) was 20 nM against Histone deacetylase; 100 nM with Jurkat; 130 nM at Histone deacetylase 2; 840 nM at Histone deacetylase 8; 15 nM in [6]; 41 nM in assay [7]. For the same compound, the IC50 with HEL [9] came to 140 nM; in [10], 67 nM; in the assay on K562 [11], 380 nM; in [12] it was 10 nM. Besides, the viability at 1 µM with HEL [5] came out at 5.97%; in the assay on K562 [8], 53.6%.
As for `O=C(CCCCCn1cc(Nc2ncc(Cl)c(Nc3ccc(Cl)cc3)n2)cn1)NO`, the Activity was determined as 46.9% with K562 [1], 1.07% with K562 [2], 27.8% in the assay on HEL [3] and 7.97% in the assay with HEL [4]. Besides, the concentration for half-maximal inhibition (IC50) is 2 nM on Histone deacetylase; 60 nM with Jurkat; 120 nM at Histone deacetylase 2; 2470 nM at Histone deacetylase 8; 4.8 nM in assay [6]; 14 nM in assay [7]. Further, the IC50 with HEL [9] turned out to be 90 nM; in [10] it was 49 nM; in the assay on K562 [11], 490 nM; in [12] it was 4 nM. Besides, the viability at 1 µM in the assay with HEL [5] is 4.31%; in the assay with K562 [8], 17.6%.
